This sample holds only a part of the variants without activity.
B1: tRNA (parent)
chain: GUUCCGUUGGCGUAAUGGUAACGCGUCUCCCUCCUAAGGAGAAGACUGCGGGUUCGAGUCCCGUACGGAACG

Variants of: B1
Test: yeast fitness relative to wild type (ratio to wild type); higher = fitter; tRNA-Arg(CCU), competitive growth, 37 C, YPD
In short: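 Changes in genotype frequencies gave Darwinian fitness relative to wild type. Frequencies were read by 100-nucleotide paired-end sequencing of gene amplicons before and after pooled Saccharomyces cerevisiae strains, carrying tRNA-Arg(CCU) gene variants at the native locus, were competed in YPD at 37°C for 24 hours in six replicates. A genotype was kept only with ≥ 100 starting reads, and estimates < 0.5 were set to 0.5.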

Point of comparison: GUUCCGUUGGCAUAAUGGUAACGCGUCUCCCUCCUAAGGAGAAGACUGCGGGUUCGAGUCCCGUACGGAACG [G12A], yeast fitness 0.999. Against it:
- GUUCCGUUGGCAUAAUGGUAACGCGUCUCCCUCCUGAGGAGAAGACGGCGGGUUCGAGUCCCGUUCGGAACG [G12A A36G U47G A65U] — lower, 0.646
- GUUCCGUUGGCGUAGUGGUAACGCGUCUCCCUCCUAAAGGGAAGACUGCGGGUUCGAGUCCCGUACGGUACG [A15G G38A A40G A69U] — lower, ≤ 0.5
- GUUCCGUUGGCGUAAUGGUAACGCCUCUCCCUCCUAAGAAGAAGACUGCGGGUUCGAGUCCCGUAUGGAACG [G25C G39A C66U] — lower, 0.504
- GUUCGGUUGGCGCAAUGGUACCGCGUCUCCCUCCUAAGGAGAAGACUGCGGGUUCGAGUCCCCUACGGCACG [C5G U13C A21C G63C A69C] — lower, ≤ 0.5
- GUUCCGUUAGCCAAAUGGUAACGCAUCUCGCUCCUAAGGAGAAGACUGCGGGUUCGAGUCCCGUACGGAACG [G9A G12C U13A G25A C30G] — lower, ≤ 0.5
- GUUCCGUUGGCGUAAUGGUAACGCGUCUCCCUCAUAAGGAGAAGACUGCGCGUUCGAGUCCCGUACGGAACG [C34A G51C] — lower, ≤ 0.5
- GUUCCGAUGGCGUAACAGUAACGCGUCUUCAUCCCAAGGAGAAGACUGCGGGUUCGAGUCCCGUAGUGAACG [U7A U16C G17A C29U C31A U35C C66G G67U] — lower, ≤ 0.5
- GUUCCGUUGGCGUAAUGGUAACGCGUCUCCCUCCUAAGGAGAAGACUCUGGGUGCGAGUCCCGUAAGGAACG [G48C C49U U54G C66A] — lower, 0.624
- GUUCCGUUGGCGUAAUGGUAACGCAUCUCCCUCCUAAGCAGAAGACUGCGGGUUCGAGUCCCGUACGGAACG [G25A G39C] — lower, 0.755
- GUUCCGUUGGCGUAAUGGUAACACCUCUCCCUCCUAAGGAGAAGAGUACGGGUUCGAGUCCCGUAAGGAACG [G23A G25C C46G G48A C66A] — lower, ≤ 0.5
- GUUACGUUGGCGUAAUGGUAACGCGUCUCCCUCCUUCGGAGAAGACCGCGGGUUCGAGUCCCGUACGGAUCG [C4A A36U A37C U47C A70U] — lower, 0.55
- GUUCCGUUGGCGUAAUGGUAACGCGUCUCCCUCCUAAGGAGAAGACUGCGGGUUCGAGUCCCCUACGCAACG [G63C G68C] — lower, 0.761
- GUUCCGUUGGCGUAAUGGUAACGCGUCGCCUUCCUAAGGAGAAGACUGCGGGUUCGAGUCCCGUACGGAUCG [U28G C31U A70U] — lower, 0.543
- GUUCCGUUGGCGUAAUGGUAACGCGUCUCCCUCCUAAGGAAAAGACUGCGGGUUCGAGUGCCGUGCGAAACG [G41A C60G A65G G68A] — lower, ≤ 0.5
- GUUCCGUUGGCGUAAAGGUAACGCGUCUCCAUCGUAAGGAGAAGACUGCGGGUUCGAGUCCCGUACGGAACG [U16A C31A C34G] — lower, ≤ 0.5
- GUUCCGUUGGCGUAAUGGUAACGCGUAACGCUCCUAAGGAGAAGACUGCGGGUUCGAGUCCCGUACAGAACG [C27A U28A C30G G67A] — lower, 0.587
- GUUCCGUUCGCGUCAUGGUAACGCGUCUCCCUCCUAAGGAGAACACUGCGGGUUCGAGUCCCGGACGGACCG [G9C A14C G44C U64G A70C] — lower, ≤ 0.5
- GUUCCGUUGGCGUAAUGGUGACGCGUCUCCCUCCUAAGGAGAAGACUGCGGGUUCGAAUCCCGUACGGAACG [A20G G58A] — lower, 0.97
- GUUCCGUUGGCGUAAUGGUAACGCGUCUCACUCCUAAGGAGAAGACUGCGGGUUCGAGUGCCGUACGGAACG [C30A C60G] — lower, 0.635
- GUUGCGUUGGCGUAAUGGUAACGCGUUUCCCUCCUAAGGACCAGACUGCGGGUUCGAGUCCCGUACGGAACG [C4G C27U G41C A42C] — lower, ≤ 0.5
- GUUACGUUGGCGUAAUGGUAACGCGUCUCCCUCCUAAGGAGGAGCCUGCGGGUUCGAGUCCCGUACGGAACG [C4A A42G A45C] — lower, ≤ 0.5
- GUUCCGUUGGCGUAAUGGUAACGCGUCUCCUUCCUAAGGAGAAGACUGCGGGUUGGAGUCCCGUACGGAACG [C31U C55G] — lower, 0.629
- GUUCCGUUGGCGUAGUGGUAACGCGACUCCCUCCUAAGGAGAAGACUGCGGGUUCGAGUUCCGUACGGACCG [A15G U26A C60U A70C] — lower, 0.52
- GUUCCGUUGGCGUAAUGGUAACGCGUCUCCCUCCUAAGGAGAAGACUCCGGGUUAGAGUCCCGUACGGAACG [G48C C55A] — lower, 0.703
- GUUCCGGUGGGGUAAUGGUAACGCGUCUCCCUCUUAAGGAGAAGACUGUGGGUUCGAGCCCGGUACGGAACG [U7G C11G C34U C49U U59C C62G] — lower, ≤ 0.5
- GUUCCGUUGGCGUGAUGGUAACGCGUCUCCUUCCUAAGGAGAAGACUGUGGGUUCGAGUCCCGUACGGAACG [A14G C31U C49U] — lower, 0.809
- GUUCGGUUGGCGUUAUGGUAACGCGUCCCCCUCCUAAGGAGAAGAGUGCGGGUUCGAGUCUCGUACGGAACG [C5G A14U U28C C46G C61U] — lower, ≤ 0.5
- GUUCCGUUGGCGUAAUGGUAACGCGUCUCAGUCCUAACGAGAAGACUGCGGGUUCGCGUCCCGUACGGAACG [C30A C31G G38C A57C] — lower, ≤ 0.5
- GUUCCGUUGGAGUAAUGGUAACGCGUCUCCCUCCUAAGGAGGUGAUUGCGGGUUCGAGUCCUGUACGGAACG [C11A A42G A43U C46U C62U] — lower, 0.582
- GUUCAGUUGGGGUAAUGGUAUCGCGUCCCCCUCCUAAGGAGAAGACUGCGGGUUCGAGUCCCGUACGGAACG [C5A C11G A21U U28C] — lower, ≤ 0.5
- GUUCCGUUGGCGUAAUGGUAACGCGUCUCCCUCCUAAGGAGAAGCCUGAGGGUCCGAGUCCCGUACGGAACG [A45C C49A U54C] — lower, ≤ 0.5
- GUUCCGUUGGGGUAAUCGUAACGCGUCUCCCUCAUAAGGAGACGACUGCGGGUUCCAGUCACGUCCGGAACG [C11G G17C C34A A43C G56C C61A A65C] — lower, ≤ 0.5
- GUUCCGUUGGCGUAAUGGUAACGCGUUUCCCUCCUAAGGAGAAGACUGUGGGUUCGAGUAACGUACGGAACG [C27U C49U C60A C61A] — lower, ≤ 0.5
- GUUCCGUUGACGUAAUGGUAACGCGUCUCCCUCUUAAGGAGAGGACUGCGGGUUCGAGUCCCGUACGGAACG [G10A C34U A43G] — lower, ≤ 0.5
- GUCCCGUUGGCGUAAUGGUUACGUGUCUCACUCCUAAGGAGAAGACUGCGGGUUCGAGUCCCGUACGGAACG [U3C A20U C24U C30A] — lower, 0.656
- GUUCCCUUGGCGUAAUGGUAACGCGUCUCCCUCCUAAGGAGAAGACUGCGGGUUCGAGUGCCGUACGGAACG [G6C C60G] — lower, 0.731

Reference: the RNAGym collection of RNA variant scans (doi:10.1126/science.aae0568)
